# Screening data (PubChem BioAssay)
# sdo1 growth: restores growth of sdo1-depleted yeast | S. cerevisiae sdo1-depleted JHY4D growth rescue, OD600 30 h; stronger effect = higher value; pdr5 snq2 efflux-pump mutant strain | z-score at 10 µM | 140,000 compounds, 0.21% hits;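 active = z-score above 3 at both the 24 hr and the 30 hr optical density reads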;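 note: z-score against mean and SD of all compound wells on the same plate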
# p47phox inh: blocks human p47phox regulatory protein of NADPH oxidases; P14598; p47phox/p22phox peptide binding, fluorescence polarization, 2 h; inhibition, % at 24.7 µM; 220,000 compounds, 0.53% hits; AID 1274;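 active = inhibition above about 30%, limit read from the data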;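 note: 0% = p47phox with labelled peptide and 100% = labelled peptide alone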
# Yeast lifespan up: yeast lifespan extension | S. cerevisiae growth with nicotinamide, OD615; deaD strain in restrictive glucose medium | inhibition of the nicotinamide effect, % at 10 µM | 130,000 compounds, 0.68% hits;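 active = inhibition above a set limit, placed 3 SD over the median of all compounds, cut at about 26% in these data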;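 note: 0% = nicotinamide-treated wells and 100% = cells grown without nicotinamide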
#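 assay system = DeaD-strain S. cerevisiae | measured by = absorbance at 615 nm | probe or stimulus = nicotinamide 1.5 mM | buffer or medium = CSMM-D glucose medium, restrictive | times = 48 h at 30 °C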
# RBBP9 inhibitor: human RBBP9 hydrolase inhibition; O75884; recombinant RBBP9, FP-Rh probe fluorescence polarization; inhibition, % at 7.94 µM; 220,000 compounds, 0.2% hits; AID 1515;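 active = inhibition above the campaign mean of all tested compounds plus 3 SD, cut at about 14% in these data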;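 note: plate controls were DMSO wells with RBBP9 for no effect and wells lacking RBBP9 protein for full effect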
# Target sequence (O75884 whole entry, looked up): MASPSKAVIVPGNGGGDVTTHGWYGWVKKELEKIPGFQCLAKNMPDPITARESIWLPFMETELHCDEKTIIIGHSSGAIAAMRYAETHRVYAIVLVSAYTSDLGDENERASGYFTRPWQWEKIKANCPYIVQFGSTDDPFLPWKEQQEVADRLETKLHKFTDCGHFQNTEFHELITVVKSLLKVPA
#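 Test system – recombinant human RBBP9 · Input – RBBP9 2.5 µM in dispensing solution, pre-mixing · Medium – Tris buffer pH 8.0, NaCl, Pluronic · Schedule – preincubation 30 min plus labeling 45 min at 25 °C · Measured by – fluorescence polarization · Measure – % inhibition · Controls – DMSO and no-protein wells · Replicates – one well per compound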
# TbHK1 inh: T. brucei hexokinase 1 inhibition; AID 1430; inhibition, % at 10 µM; recombinant TbHK1, G6PDH-coupled NADH A340; 220,000 compounds, 0.11% hits;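 active = inhibition of 50% or more in the single-dose primary screen; inactive = inhibition below 50%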
# BB579 growth dn: yeast BB579 growth reduction in restrictive medium; S. cerevisiae BB579 growth, OD615, 48 h; inhibition, % at 10 µM; 140,000 compounds, 0.51% hits;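 active = inhibition above a set limit, 3 SD over the mean compound inhibition, cut at about 44% in these data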
#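 System: DeaD yeast strain BB579; buffer or medium: CSMM-D dextrose restrictive medium; technique: OD at 615 nm; schedule: 4 h cell preincubation, 48 h compound exposure, 30 °C humidified; doses: single 10 µM dose; controls: amphotericin B 10 µg/mL, positive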
# * = called active by the depositor; nt = no result given. In the library only some 1.6% were active in any assay of this set; here they are far more common.
SMILES,sdo1 growth,p47phox inh,Yeast lifespan up,RBBP9 inhibitor,TbHK1 inh,BB579 growth dn
CCOc1ccc(CCNS(=O)(=O)c2cnc[nH]2)cc1OCC,0.87,62*,-9,3,4,-52
O=C(CSc1nc2ccccc2o1)c1cc2ccccc2oc1=O,-0.39,-7,38*,-12,-4,-13
O=C(c1ccc(S(=O)(=O)c2cccc(Cl)c2)c([N+](=O)[O-])c1)N1CCN(c2ccccn2)CC1,nt,-1,nt,-9,0,nt
CCOC(=O)C1=C(C)OC(N)=C(C#N)C1c1cc2cc(C)ccc2nc1N1CCCCC1 (stereo not drawn),-1.7,49*,nt,-3,-6,-38
CCn1ncc(/C=N/NC(=O)c2ccc3c(c2)OCO3)c1C,0.39,3,120*,-4,-11,-11
O=C(Nc1ccccn1)c1cc2cc([N+](=O)[O-])ccc2s1,nt,11,nt,-9,-8,nt
Cc1cc(NC(=O)c2cccs2)ncc1NC(=O)c1cccc(F)c1,nt,-11,nt,8,-4,nt
CC(=O)N1CC2(NC(=O)c3ccccc3N2)c2ccccc21 (stereo not drawn),nt,-6,nt,-1,-14,nt
CCOC(=O)c1ccc(-c2ccc(/C=N/NC(=O)CN(c3cccc(C)c3)S(C)(=O)=O)o2)cc1,-0.14,31*,2,5,-20,-35
Cn1cccc1C(=O)NC(=O)CSc1cccc[n+]1[O-],-0.39,8,-11,1,-3,95*
C/C=C/Cn1c(N2CCCCCC2)nc2c1c(=O)[nH]c(=O)n2C,-0.04,-6,137*,3,6,6
O=c1cc(CSc2nnc(COc3ccccc3)n2-c2ccccc2)c2ccccc2[nH]1,0.5,-2,0,-11,-5,-25
O=C(O)CCC(=O)Nc1sc2c(c1C(=O)Nc1cccc3ccccc13)CCCCC2,0.04,1,30*,-3,-12,-19
CC(=O)Nc1ccc(C(=O)N(C)c2ccccc2)cc1,0.49,-2,-6,4,1,-5
CCN1C(c2ccccc2)=C(c2ccccc2)S/C1=C/C=C1\SC(=S)N(C)C1=O,-0.27,42*,nt,-1,-3,-38
O=c1c2ccccc2nc(-c2ccc(Cl)c(Cl)c2)n1O,1.2,-6,76*,-2,1,-17
CCOC(=O)c1ccc(N2C(=O)C(CC(=O)NC)N(CCc3ccc(OC)c(OC)c3)C2=S)cc1 (stereo not drawn),nt,11,nt,-1,-9,nt
COc1ccc(NC(=O)Cn2nnc(-c3ccccc3F)n2)cc1,-0.43,54*,-20,-13,-1,-48
COc1ccc(NC(=O)c2ccc(NCC3CCCO3)c([N+](=O)[O-])c2)cc1 (stereo not drawn),nt,-4,nt,0,3,nt
O=C(Nc1cccc(C(=O)O)c1)/C(=C\c1ccccc1)NC(=O)c1cccc2ccccc12,nt,122*,nt,-1,-3,nt
COc1ccc(/C=N/OCC(=O)N2CCCC2)c(OC)c1,nt,-1,nt,-10,1,nt
CN1CCN(Cc2cc(COCc3ccccc3)c3cccnc3c2O)CC1,-0.68,3,-3,1,-6,51*
CC(NC(=O)CSCc1ccc(Br)cc1)c1ccccc1 (stereo not drawn),nt,-4,nt,-1,1,nt
CCOc1cc(N2CCOCC2)c(OCC)cc1NC1=NCCCCC1,0,60*,-9,-3,-5,-44
O=C(NCCc1ccccn1)c1cc(-c2cccc3ccccc23)nc2ccccc12,-1.1,-6,28*,-6,-5,-38
SMILES,sdo1 growth,p47phox inh,Yeast lifespan up,RBBP9 inhibitor,TbHK1 inh,BB579 growth dn
CCOC(=O)c1c(C)[nH]c(N=Nc2ccc(C)cc2)c1C,-1.2,-13,-3,-10,-12,-38
COCCN(C(=S)Nc1cc(C)cc(C)c1)C(C)c1ccco1 (stereo not drawn),nt,7,nt,1,0,nt
O=c1c2ccccc2c(-c2ccccc2)nn1-c1cc(Cl)cc(Cl)c1,nt,1,nt,2,3,nt
N#C/C(=C\c1ccccc1)C(=O)N(c1ccccn1)C1CCCCC1,-1.8,-5,63*,5,-8,-40
CC(On1nnc2ccccc21)C(=O)N1CCN(Cc2ccccc2)CC1 (stereo not drawn),nt,-3,nt,-7,4,nt
Cc1ccc(Cl)cc1NC1=C/C(=N\S(=O)(=O)c2cccs2)c2ccccc2C1=O,-2.5,84*,1,-6,-13,-51
